One may read the IC50 as the concentration that gives 50% inhibition. One may read the Kd as a measure of binding affinity in units of concentration. A high value points to weaker binding. As a reminder, the Ki is a dissociation constant, usually derived from enzyme kinetics or from competition with a known ligand.

The text below walks through data of PMC9827282 (RSC Advances, 2023).

SMILES strings stand for the structures. Where two headings read alike, the source gives them in different places.

For one experiment, the system named is XO. The conditions noted are these: cited from earlier work.
The target in experiment [1] is T1, XO (isolated from bovine milk) (Bos taurus, UniProt P80457). Nature of the experiment: Fluorescence titrations. Type of experiment: binding. The note with it: for Kd: binding constant K. In a few lines: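 Intrinsic fluorescence of bovine milk XO (0.16 U mL−1) titrated with test compound at 0–26.7 μM, at 298, 304 and 310 K. Excitation 280 nm, emission 300–500 nm, slit 5.0 nm. Mixtures equilibrated 30 min before reading. Compound-only control at each concentration; PBS blank for background correction. Final DMSO below 1%.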

In experiment [2] the target is T1, XO (isolated from bovine milk). In words: Fourier translation infrared spectroscopy, secondary structure of XO. The note with it: XO 0.5 U mL^−1 with AUR. The essentials:
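FT-IR of bovine milk XO (0.5 U mL−1), alone and with test compound (200 μM), at room temperature. Spectra collected over 1800–1400 cm−1 at 4 cm−1 resolution, 128 scans co-added, background subtracted. Secondary-structure fractions quantified by split-peak fitting of the amide I band (1600–1700 cm−1).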

The target is the same in experiment [3]. Nature of the experiment: Enzyme kinetic studies. In kind it is biochemical. The essentials:
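Bovine milk XO. Reversibility: xanthine held at 0.25 mM, XO varied 0.03–0.15 U mL−1 (five levels), test compound at 0, 10, 20 and 30 μM, velocity plotted against [XO]. Inhibition type: XO 0.025 U mL−1, xanthine 0.0625–0.1875 mM, same compound levels. Lineweaver–Burk double-reciprocal analysis, with linear secondary replots of slope and Y-intercept against [compound].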

Experiment [4] shares this target. Nature of the experiment: XO inhibition assay. In kind it is biochemical.
The mark [5] stands for this setting: 298, 304 and 310 K (taken as constant).

T1 sequence (P80457 whole entry): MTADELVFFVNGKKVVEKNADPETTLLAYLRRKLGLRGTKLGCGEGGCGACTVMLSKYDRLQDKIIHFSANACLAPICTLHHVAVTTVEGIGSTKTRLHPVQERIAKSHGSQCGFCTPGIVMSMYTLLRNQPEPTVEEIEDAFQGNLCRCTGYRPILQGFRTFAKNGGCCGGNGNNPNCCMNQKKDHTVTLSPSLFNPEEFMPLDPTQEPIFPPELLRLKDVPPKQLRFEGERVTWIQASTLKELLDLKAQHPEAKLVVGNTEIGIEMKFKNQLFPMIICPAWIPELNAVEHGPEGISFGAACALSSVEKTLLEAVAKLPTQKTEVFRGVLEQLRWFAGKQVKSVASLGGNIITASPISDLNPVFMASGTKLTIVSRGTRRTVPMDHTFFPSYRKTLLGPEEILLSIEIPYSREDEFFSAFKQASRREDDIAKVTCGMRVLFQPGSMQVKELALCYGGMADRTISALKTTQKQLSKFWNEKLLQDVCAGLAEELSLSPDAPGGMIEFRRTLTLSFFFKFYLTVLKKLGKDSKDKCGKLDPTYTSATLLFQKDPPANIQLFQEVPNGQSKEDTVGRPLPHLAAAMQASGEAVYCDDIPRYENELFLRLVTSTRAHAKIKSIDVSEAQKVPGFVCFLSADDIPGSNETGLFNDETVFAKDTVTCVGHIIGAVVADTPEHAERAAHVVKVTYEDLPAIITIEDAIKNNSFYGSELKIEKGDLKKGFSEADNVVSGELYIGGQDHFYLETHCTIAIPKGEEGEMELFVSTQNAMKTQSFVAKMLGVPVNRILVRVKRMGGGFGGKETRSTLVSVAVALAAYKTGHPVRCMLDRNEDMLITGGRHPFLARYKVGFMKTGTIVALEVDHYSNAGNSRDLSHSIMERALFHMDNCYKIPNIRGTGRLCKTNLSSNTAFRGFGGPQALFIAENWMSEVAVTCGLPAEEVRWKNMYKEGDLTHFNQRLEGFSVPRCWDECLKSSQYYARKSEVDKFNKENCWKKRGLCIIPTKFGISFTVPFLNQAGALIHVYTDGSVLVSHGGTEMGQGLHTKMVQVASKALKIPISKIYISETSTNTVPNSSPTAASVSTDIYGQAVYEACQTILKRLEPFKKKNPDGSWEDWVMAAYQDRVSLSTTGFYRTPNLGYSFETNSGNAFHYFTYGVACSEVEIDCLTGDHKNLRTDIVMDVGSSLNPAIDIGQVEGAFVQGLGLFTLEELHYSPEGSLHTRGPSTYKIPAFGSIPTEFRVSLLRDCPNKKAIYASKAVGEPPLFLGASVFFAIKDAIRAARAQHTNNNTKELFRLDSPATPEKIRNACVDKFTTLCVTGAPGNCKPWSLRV

In the case of `O=c1c(O)c(-c2ccc(O)c(O)c2)oc2cc(O)cc(O)c12` [Quercetin, quercetin], the inhibition type result in the experiment on XO is listed as “mixed-type”. Besides, in the experiment with XO (ref 18 (Zhang et al.)), the IC50 was 2.74 ± 0.04 µM.

For the compound `O=C1/C(=C/c2ccc(O)c(O)c2)Oc2cc(O)cc(O)c21` [AUR, Aureusidin], the fluorescence quenching mechanism result in experiment [1] is recorded as “static quenching process”. In experiment [1] (setting [5]), this compound yielded a ΔH of 3.1 kcal/mol and a ΔS of 121.95 J mol^−1 K^−1. Besides, in experiment [1] (298 K), the “lg K” value was determined as 4.096, the “number of binding sites n” value is on record as 0.977, the “quenching constant Ksv” value was determined as 16190 L/mol and the Kd was 80.2 µM. Besides, in experiment [1] (304 K), the “lg K” value was found to be 4.155, the “number of binding sites n” value was 0.993, the “quenching constant Ksv” value was 15450 L/mol and the ΔG was -8.858 kcal/mol. Further, the Kd in experiment [1] (304 K) is 70 µM. Besides, in experiment [1] (310 K), the “lg K” value is 4.184, the “number of binding sites n” value is reported as 1.006, the “quenching constant Ksv” value stood at 14370 L/mol and the ΔG was -9.032 kcal/mol. Besides, the Kd in experiment [1] (310 K) was 65.4 µM. Also, in experiment [2] (free XO 17.50), the “β-Sheet content of XO” value was 12.07%. Besides, the “β-Turn content of XO” value in experiment [2] (free XO 40.37) came to 23.31%. In experiment [2] (free XO 42.13), the “α-Helix and random structure content of XO” value came out at 64.62%. In experiment [3], the affinity corresponds to a Ki of 1.8 µM and the “ratio (α) of Kis to Ki” value is recorded as 0.31. Besides, the inhibition type result in experiment [3] (Lineweaver–Burk plot, XO 0.025 U mL^−1, AUR 0–30 μM) was “mixed-type (competitive and noncompetitive)”. Further, the “uncompetitive inhibition constant (Kis)” value in experiment [3] (binding to XO–xanthine complex) amounted to 0.56 µM. For the same compound, the inhibition reversibility result in experiment [3] (plots of v vs [XO], AUR 0–30 μM, xanthine 0.25 mM) is “reversible”. The IC50 in experiment [4] turned out to be 7.62 ± 0.401 µM.

Turning to `O=C1/C(=C/c2ccc(O)c(O)c2)Oc2cc(O)ccc21` [sulfuretin], the IC50 in the experiment on XO (ref 24 (Muzychka et al.)) is 3.1 ± 0.38 µM.
